The values below come from the EternaBench riboswitch data.

This data set relates to MS2 coat protein. The data set is described as follows: apparent Kd, MS2 coat protein; higher = weaker binding; RNA-MaP array; FMN 200 µM where present. The procedure, abridged:
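Each design was made on Illumina sequencing-chip clusters by stalled E. coli RNA polymerase and titrated with SNAP-549-labelled MS2 coat protein from 0.7 or 1.5 nM, doubling to 3 µM, in the absence and then the presence of constant ligand. The buffer was 100 mM Tris-HCl pH 7.5, 80 mM KCl, 4 mM MgCl2, BSA, DTT, yeast tRNA and Tween-20. The apparent Kd is the median of filtered per-cluster fits of binding curves, with green signal normalised to red-channel RNA signal and control-cluster median Fmax.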

Where [1] appears, read: designed as: OFF switch for flavin mononucleotide, no ligand.
The mark [2] stands for this setting: ligand present: flavin mononucleotide, designed as: OFF switch for flavin mononucleotide.
[3] abbreviates: designed as: ON switch for flavin mononucleotide, no ligand.
[4] abbreviates: ligand present: flavin mononucleotide, designed as: ON switch for flavin mononucleotide.

Take “GGAGCAACAUGAGGAUCACCCAUGUAGGAUAUCGCUAUUGUAAUCAUGAAACAUGAUUACAAUAGCGAGAAGGACAUAUGCUUU”: the “apparent Kd” value runs as follows: under setting [1], 9.32 nM; under setting [2], 11.9 nM.
For “UAAACACCCUCAUGUGCCUGAGGACAUGAGGAUCACCCAUGUAAGGAUAUAGCCAUUAAAUCUAACUAGAAGGUAUAGGAAAUC”, the “apparent Kd” value by setting is: under setting [1], 597 nM; under setting [2], 476 nM.
With “UCAUUUAUUACAGGAUAUGUUAGUAUACAGUUGUUUGGUUAUUACUUAUUAACAGAAGGGUAGAACAUGAGGAUCACCCAUGUA”, the “apparent Kd” value is, setting by setting: under setting [3], 80.4 nM; under setting [4], 40.7 nM.
For “AGAUAACACCAGAAGGACAUGAGGAUCACCCAUGUAGGAUAUGGGCAUCACUCGAGAAAGAAACGACCAAAUGGACACGCGGUC”, in that order: 80.1 nM and 9.46 nM.
Taken in the same sequence, the figures for “AACGGGUGGGUAGGAUAUGGCUAUGUCUCAUUGCUAGAAGGGCCAGCUGCUACAUGAGGAUCACCCAUGUCGUAGUGCACCCAG” were 72.4 nM and 40.3 nM.
For “AACAAUCUAUCUGAGGAUAUCAUGUCAAAGACAUGAGGAUCACCCAUGUUGCAGGAAACUGCUCAUGAGAAGGCAGAUAGAUUGA”, in that order: 614 nM and 43.7 nM.
Take “ACAUGAGGAUCACCCAUGUUAAACGAGGAUAUAUGACUGCACAUGAGGUUCACCCAUGUUCUACCGUAGAAGGUGUAAAUAAUU”: the “apparent Kd” value turned out to be 68.5 nM under setting [3] and 70.6 nM under setting [4].
Take “CGGUUUCACAUUUUAGUGAUUUAUACAGAAGGCCAUACACAUGAGGAUCACCCAUGUCAGGAAUUGGAGGAUAUGUUAUUGACG”: the “apparent Kd” value by setting is: under setting [3], 6.1 nM; under setting [4], 4.4 nM.
For “CGUGACGACAUAGGAUAUUGAUACAUGAGGAUCACCCAUGUCACCCAUUUAUCUCAAAUUGUUGACAAGAAGGAUGUGGUCACG”, in that order: 16.7 nM and 10.8 nM.
With “CGUAGGAUCCAGAAGGCAUGAACAUGAGGAUCACCCAUGUGAAAAGACAUGAGGAUAUGGAUCCUACGAAAAGUGCGAAAGCAC”, the “apparent Kd” value was 5.53 nM under setting [3] and 5.47 nM under setting [4].
For the sequence “GACAGACAUGAGGAUCACCCAUGUACAAACGUACAAGGAUAUGUGUGGAAACCGUACUAUACAGAAGGUGUCUGUC”, the “apparent Kd” value came out at 121 nM under setting [3] and 151 nM under setting [4].
On to “UGAGCAGAAGGAUAUGCGUAAUGGCCGUGAGGCCUAGAUCUACAUGAGGAUCACCCAUGUAGAAGGUCUGUUCU”, for which the “apparent Kd” value reads like this: under setting [1], 15.3 nM; under setting [2], 15.2 nM.
On to “GCAGGAAAACUUGGUACAUGAGGAUCACCCAUGUAAAGCGGCAGAAGGGCGAUGUUAUGUAUAACGCAGGAUAUGCAGCGGAAU”, for which the “apparent Kd” value under setting [3] was 46.4 nM and the “apparent Kd” value under setting [4] worked out at 18.1 nM.
Turning to “GUUUCACAUGAGGAUCACCCAUGUGAGGAUAUGGAUUUGUUAACCGUAGUUAAUAGAUCCAGAAGGCGCGUGAU”, the “apparent Kd” value is, setting by setting: under setting [1], 62.4 nM; under setting [2], 68.2 nM.
For “UACAUGAGGAUCACCCAUGUUUUGUCGUGUAUGGUAUUUAUCUAGGAUAUCGUGUUAUUUAACCACGAGAAGGAGAGUAUCAAU”, in that order: 27.5 nM and 26.7 nM.
For “AAAAAGUCAGGAUAUACAUGAGGAUCACCCAUGUAGCAUACGAAAAAGAGUGUGCAGUGUAGAAGGGACAAAAA”, in that order: 27.1 nM and 25.7 nM.
For “UUAUGUCGCGUAGGAUAUCACUAGUGUUGUAAUUUAAUUGUAAUUACGAUGUGAGAAGGACGUACACAUGAGGAUCACCCAUGU”, the “apparent Kd” value under setting [1] is 20.3 nM and the “apparent Kd” value under setting [2] was determined as 16.2 nM.
For “UCUUUCGUUGUGAGGAUAUGCCCAAAUAAAAGCGGGCAGAAGGCACAUGAGGAUCACCCAUGUCCUGCGGUUUU”, in that order: 22.8 nM and 288 nM.
Take “GUCAGCAAAUAAGGAUAUACAACACUGCUUCGGCAGUGUAUUAAGAUCACAUGAGGAUCACCCAUGUAGAAGGUAUAAGCUGAU”: the “apparent Kd” value under setting [1] was determined as 6.98 nM and the “apparent Kd” value under setting [2] was determined as 24.5 nM.
Regarding “GCAGCGACUGCAGGAUAUCAGCACGUGUAGUGCUGAGAAGGGCACAUGAGGAUCACCCAUGUGAUCAAUUAAUAGUCAUGCUGC”, the “apparent Kd” value under setting [1] turned out to be 7.23 nM and the “apparent Kd” value under setting [2] worked out at 15.9 nM.
Regarding “AUUUUGCUCGCAGGAUAUCAGGAAAUGUUGAUCUUCUGUAUCUCCUACAUGAGGAUCACCCAUGUUGAGAAGGGCGAUGGCAAU”, the “apparent Kd” value under setting [1] was 106 nM and the “apparent Kd” value under setting [2] was determined as 358 nM.
Taken in the same sequence, the figures for “GUGGUACAUGAGGAUCACCCAUGUUAGGAUAUCGCGUGAGGUUUUACUUCCGCACGCGCGAGAAGGGACGUCUU” were 36.2 nM and 29.5 nM.
“CGGUUGUCAGGAUAUACGAACAUGUCGCCAGAUGUCAUGGUACAUGAGGAUCACCCAUGUAGAAGGGAGGAGGU”: the “apparent Kd” value by setting is: under setting [1], 135 nM; under setting [2], 80 nM.
Taken in the same sequence, the figures for “CAAAUCUGAGGAUAUCGAUAUUUGUACAUGAGGAUCACCCAUGUCCUAUUUAUUAUAUUUCGAGAAGGCAGUGUAU” were 19.5 nM and 17.2 nM.
